Measurements reported in ChEMBL document CHEMBL6115053, “Optimization and Characterization of N-Acetamide Indoles as Antimalarials That Target PfATP4” (J Med Chem, 2025).
≈ marks a conversion by molar mass, not a printed value. Calls of active or inactive are those of the source. The calls are words filed in the database; no cut-off is given here.

What was measured:
Plasmodium falciparum [1] = assay: Antiplasmodial activity against asexual Plasmodium falciparum 3D7 infected in human […] cells assessed as reduction in parasite growth measured for 72 hrs by LDH assay; type: functional, organism-based; details: 3D7, 72 h
HepG2 = assay: Cytotoxicity against human HepG2 cells assessed as inhibition of cell growth incubated for 48 hrs by celltiterglo assay; type: toxicity, cell-based; details: hepg2, 48 h
[2] = Aqueous solubility in PBS buffer at pH 7.4; type: physicochemical
[3] = Metabolic stability in human liver microsome assessed as intrinsic clearance; type: ADME; details: microsomes
[4] = Metabolic stability in mouse liver microsome assessed as intrinsic clearance; type: ADME; details: microsomes
[5] = Metabolic stability in rat hepatocyte […] assessed as intrinsic clearance measured per 10^6 cells; type: ADME, cell-based; details: hepatocytes
[6] = Lipophilicity, logD of compound at pH 7.4 by shake-flask method; type: physicochemical; details: buffer
Plasmodium falciparum [7] = assay: Antimalarial activity against synchronized-ring stage Plasmodium falciparum 3D7 assessed as reduction in parasitemia at 10 times EC50 measured at 72 hrs post-treatment by LDH assay; type: functional, organism-based
How it was run: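 Parasite reduction ratio assay in P. falciparum 3D7 with an LDH read-out. Means and SDs were taken from three replicate experiments.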

Plasmodium falciparum [8] = assay: Antiplasmodial activity against Plasmodium falciparum 3D7 infected in RBC assessed as reduction in parasite growth measured for 8 hrs by Giemsa-staining based microscopic analysis; type: functional, organism-based
How it was run: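 Giemsa-stained thin smears were read at 8 h and the percentages of extracellular and intracellular parasites counted, compared with untreated parasites at 0 h.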

Plasmodium falciparum [9] = assay: Antiplasmodial activity against wild type Plasmodium falciparum 3D7 incubated for 48 hrs; type: functional, organism-based; details: 3D7, 48 h
Plasmodium falciparum [10] = assay: Antiplasmodial activity against multi-drug resistant Plasmodium falciparum Dd2; type: functional, organism-based
Plasmodium falciparum [11] = assay: Antiplasmodial activity against multidrug resistant Plasmodium falciparum W2mef incubated for 48 hrs by SYBR staining based fluorometer assay; type: functional, organism-based
Plasmodium falciparum [12] = assay: Antiplasmodial activity against multidrug resistant Plasmodium falciparum Cam3.1 incubated for 48 hrs by SYBR staining based fluorometer assay; type: functional, organism-based; details: Cam3.1, 48 h

Structure (SMILES)	EC50 (Plasmodium falciparum [1]) [µM]	CC50 (HepG2) [µM]	other results
COc1cc(NC(=O)Cn2ccc3ccc(-c4cn(C)nc4C)cc32)cc(OC)c1OC	0.1	> 40	solubility kinetic [2]: 8.6 µM (≈ 3.74 µg/mL); intrinsic clearance (CLint) [3]: 105 µL/min/mg; intrinsic clearance (CLint) [4]: 207 µL/min/mg; intrinsic clearance (CLint) [5]: 11 uL/min/10^6 cells; logD [6]: 3.2
Cc1nnc(-c2ccc3ccn(CC(=O)Nc4cccnc4Cl)c3c2)o1	1.17	> 40	solubility kinetic [2]: 73 µM (≈ 26.8 µg/mL); intrinsic clearance (CLint) [3]: 57 µL/min/mg; intrinsic clearance (CLint) [5]: 27 uL/min/10^6 cells; logD [6]: 2.1
Cn1cc(-c2ccc3ccn(CC(=O)Nc4ccccc4Cl)c3c2)c(C(F)(F)F)n1	0.043	> 40	solubility kinetic [2]: 2.5 µM (≈ 1.08 µg/mL); intrinsic clearance (CLint) [3]: 488 µL/min/mg; intrinsic clearance (CLint) [5]: 92 uL/min/10^6 cells; logD [6]: 4.7
CCc1nc(N)nc(N)c1-c1ccc(Cl)cc1	–	–	Activity (Plasmodium falciparum [7]): Active
Cc1n[nH]c(C)c1-c1ccc2ccn(CC(=O)Nc3ccccc3Cl)c2c1	3.6	> 40	–
COc1ccc(NC(=O)Cn2ccc3ccc(-c4nnc(C)o4)cc32)cc1OC	1.55	> 40	–
Cc1nnc(-c2ccc3ccn(CC(=O)Nc4ccccc4C#N)c3c2)o1	3.48	> 40	–
O=C(Cn1ccc2ccc(-c3cnn(C(F)F)c3)cc21)Nc1ccccc1Cl	1.5	> 40	–
COc1ccc(NC(=O)Cn2ccc3ccc(-c4nnc(C)o4)cc32)cc1	7.8	> 40	–
Cc1nn(C)c(C)c1-c1ccc2ccn(CC(=O)Nc3ccccc3Cl)c2c1	0.31	> 40	–
CCN(CC)CCCC(C)Nc1ccnc2cc(Cl)ccc12 (configuration not stated)	–	–	Activity (Plasmodium falciparum [7]): Active; Activity (Plasmodium falciparum [8]): Active
Cc1nnc(-c2ccc3ccn(CC(=O)Nc4cccc(Cl)c4Cl)c3c2)o1	1.33	> 40	–
COc1cc(NC(=O)Cn2ccc3ccc(-c4cnn(C)c4)cc32)cc(OC)c1OC	0.385	> 40	solubility kinetic [2]: 4.6 µM (≈ 1.93 µg/mL); intrinsic clearance (CLint) [3]: 95 µL/min/mg; intrinsic clearance (CLint) [5]: 4.6 uL/min/10^6 cells; logD [6]: 3.5
Cn1cc(-c2cc3c(ccn3CC(=O)Nc3ccccc3Cl)cn2)cn1	8.45	> 40	–
Cc1nnc(-c2ccc3ccn(CC(=O)Nc4cccc(Cl)c4)c3c2)o1	0.898	> 40	–
Cc1nnc(-c2ccc3ccn(CC(=O)Nc4cccc(F)c4Cl)c3c2)o1	1.33	> 40	–
Cc1nnc(-c2ccc3ccn(CC(=O)Nc4cccc(C#N)c4)c3c2)o1	0.99	> 40	–
COc1cc(NC(=O)Cn2ccc3ccc(-c4nnc(C)o4)cc32)cc(OC)c1	1.18	> 40	–

Structure (SMILES)	EC50 (Plasmodium falciparum [1]) [µM]	CC50 (HepG2) [µM]	other results
Cc1nnc(-c2ccc3ccn(CC(=O)Nc4cc(Cl)cc(Cl)c4)c3c2)o1	3.88	> 40	–
Cc1ncc(-c2ccc3ccn(CC(=O)Nc4ccccc4Cl)c3c2)s1	1.9	> 40	–
Cc1nnc(-c2ccc3ccn(CC(=O)Nc4cc(F)ccc4Cl)c3c2)o1	0.683	> 40	–
COc1cc(NC(=O)Cn2cc(Cl)c3ccc(-c4cnn(C)c4)cc32)cc(OC)c1OC	0.049	> 40	solubility kinetic [2]: 2.5 µM (≈ 1.14 µg/mL); intrinsic clearance (CLint) [3]: 15 µL/min/mg; intrinsic clearance (CLint) [4]: 53 µL/min/mg; intrinsic clearance (CLint) [5]: < 1 uL/min/10^6 cells; logD [6]: 4.2
Cc1nnc(-c2ccc3ccn(CC(=O)Nc4c(F)cccc4F)c3c2)o1	1.65	> 40	–
Cn1cc(-c2ccc3c(Cl)cn(CC(=O)Nc4ccccc4Cl)c3c2)cn1	0.138	> 40	solubility kinetic [2]: < 2.5 µM; intrinsic clearance (CLint) [3]: 65 µL/min/mg; intrinsic clearance (CLint) [4]: 177 µL/min/mg; intrinsic clearance (CLint) [5]: 29 uL/min/10^6 cells; logD [6]: 4.6
Cc1nnc(-c2ccc3ccn(CC(=O)Nc4ccc(C(F)(F)F)cc4)c3c2)o1	2.1	> 40	–
COc1cc(NC(=O)Cn2cc(Cl)c3cc(F)c(-c4cn(C)nc4C)cc32)cc(OC)c1OC	0.108	> 40	solubility kinetic [2]: 2.5 µM (≈ 1.22 µg/mL); intrinsic clearance (CLint) [3]: 64 µL/min/mg; intrinsic clearance (CLint) [4]: 73 µL/min/mg; intrinsic clearance (CLint) [5]: 5.7 uL/min/10^6 cells; logD [6]: 4.8
Cn1cc(-c2ccc3ccn(CC(=O)Nc4ccccc4Cl)c3n2)cn1	1.53	> 40	solubility kinetic [2]: 2.5 µM (≈ 0.915 µg/mL); intrinsic clearance (CLint) [3]: 458 µL/min/mg; intrinsic clearance (CLint) [5]: 92 uL/min/10^6 cells; logD [6]: 3.3
Cc1nnc(-c2ccc3ccn(CC(=O)Nc4ccc(Cl)cc4)c3c2)o1	4.47	> 40	–
O[C@@H](c1cc(C(F)(F)F)nc2c(C(F)(F)F)cccc12)[C@H]1CCCCN1 (racemic) [(S,R)-MEFLOQUINE]	–	–	EC50 (Plasmodium falciparum [9]): 0.023 µM; EC50 (Plasmodium falciparum [10]): 0.035 µM; EC50 (Plasmodium falciparum [11]): 0.064 µM; EC50 (Plasmodium falciparum [12]): 0.009 µM
CCn1cc(-c2ccc3ccn(CC(=O)Nc4ccccc4Cl)c3c2)cn1	> 10	> 40	–
Cc1cccc(-c2ccc3ccn(CC(=O)Nc4ccccc4Cl)c3c2)c1	1.11	> 40	–
Cc1ccc(NC(=O)Cn2ccc3ccc(-c4nnc(C)o4)cc32)cc1	5.35	> 40	–
Cn1cc(-c2ccc3c(F)cn(CC(=O)Nc4ccccc4Cl)c3c2)cn1	0.33	> 40	–
Cc1nnc(-c2ccc3ccn(CC(=O)Nc4cccc(F)c4)c3c2)o1	1.45	> 40	–
Cc1nnc(-c2ccc3ccn(CC(=O)Nc4ccc(F)cc4)c3c2)o1	3.8	> 40	–
